Assay outcomes as filed in PubChem.
Sampled rows, rich in hits. Any-hit rate of the full collection: about 3.1%.
CSC inhib: blocks cancer stem cells; cancer stem cell-like cells viability, luminescence; inhibition, % at 7.5 µM; hit rate 1.1% among 300,000; AID 2717; in the data active = inhibition above about 75%; inconclusive = no clear call, values can overlap the other calls; tested in HMLE shEcad cells
Calb FLC: affects C. albicans growth with fluconazole; C. albicans CaCi-2 (fluconazole-resistant clinical isolate) + fluconazole, Alamar Blue growth, 48 h; growth inhibition, % (test concentration not listed); hit rate 0.57% among 300,000; AID 1979;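 active = growth inhibition above about 58% in most replicates, limit read from the data, passing the limit was not always enough; inconclusive = exactly half the replicates above a set limit; inactive = most replicates below a set limit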;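 note: all wells also contain fluconazole at 8 µg/ml as a sub-toxic cotreatment; 0% = median of DMSO wells and 100% = median of geldanamycin control wells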
TAG inh: triacylglycerol accumulation inhibition | inhibition, % at 12.5 µM | H9c2 cells, Nile Red lipid (TAG) fluorescence; cells loaded with 200 µM oleic acid | hit rate 0.66% among 230,000;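 active = pattern-corrected inhibition of lipid staining of at least 50% with the nuclear-stain viability signal not falling by more than 50%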;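 note: 0% = DMSO wells and 100% = triacsin C control wells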
Beta cell apopt: blocks beta cell apoptosis | hit rate 0.8% among 300,000 | INS-1E cytokine-induced death, ATP luminescence, 48 h; percent of positive-control rescue, neutral wells zero | protection from apoptosis, % (concentration not given with the values);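 active = Every replicate reaches about 75%, or at least half do and their mean reaches it too, limit read from the data; inconclusive = At least half of replicates reach the limit but their mean does not; inactive = Under half of replicates reach the limit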;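 note: 0% = cytokine-treated negative control wells and 100% = positive control rescue; higher means more ATP so stronger rescue from cytokine killing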
T cruzi inh: blocks replication of Trypanosoma cruzi. inhibition, % (concentration not given with the values). hit rate 1.4% among 300,000. AID 1885. T. cruzi beta-gal in NIH3T3, luminescence, 90 h;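 active = mean inhibition across valid replicates above about 55%, limit read from the data; inconclusive = mean below that limit but half or more replicates reach it; inactive = mean below it, under half of replicates reach it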;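 note: signal also drops with host cell toxicity which is not excluded here; 0% = plate median of DMSO wells and 100% = zero luminescence signal; higher percent means less beta-gal luminescence so fewer parasites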
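Material: NIH/3T3 host cells with β-galactosidase reporter T. cruzi; Input: 5,000 host fibroblasts per well; Medium: DMEM, 2% fetal bovine serum; Compound: 50 nL DMSO compound solution per well; Schedule: 3 h host attachment, then at least 90 h co-culture; Detection: luminescent β-galactosidase signal after 60 min lysis.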
Bfl-1 A1 inh: inhibitors of the anti-apoptotic protein A1, read as caspase activation. MEF A1-2A-BIM cells, Caspase-Glo 3/7 luminescence, 3 h; percent of clofoctol response, vehicle zero. caspase activation, % (no concentration beside the values). hit rate 0.066% among 330,000. AID 2462;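 active = over half of replicate activation scores above 10%, or exactly half above 10 with the replicate mean above 10; inconclusive = replicate mean below 10 yet half the replicates above 10; inactive = over half of replicates below 10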
* hit, by the source's call; ? = inconclusive; · = not tested or not shown.

SMILES	CSC inhib	Calb FLC	TAG inh	Beta cell apopt	T cruzi inh	Bfl-1 A1 inh
COc1ccc(-c2nn(-c3ccccc3)cc2/C=N/O)cc1OC	32	-8	·	-13	35	0
Cc1ccc(-n2nc3c(=O)n(CC(=O)NC4CCCCC4)nc(C)c3c2C)cc1	3	2	·	-6	8	-1
NC(=O)c1cccc(-c2ccnc3c2CC(C(=O)NCc2ccco2)O3)c1 (stereo unspecified)	·	·	39	·	·	·
O=[N+]([O-])c1c(NCCCO)cc(Sc2ccc(Cl)cc2)c2nonc12	88*	-9	·	0	51	2
CCOCCCNCc1ccc(OCCC(C)C)c(OC)c1	9	-2	-36	0	63*	0
Cc1ccc(C)c(SCC(=O)Nc2nnc(-c3ccccc3)o2)c1	6	81*	17	-19	-17	0
Cc1cccc2sc(NC(=O)C3CCN(S(=O)(=O)c4cc([N+](=O)[O-])ccc4Cl)CC3)nc12	7	18	·	9	68*	-1
CCCN=C1N(CC)C[C@@H]2[C@@H]3C(=O)N(C)C(=O)[C@@H]3[C@](C)(C(=O)OC)N12	·	·	7	·	·	·
COc1ccccc1Nc1ccc2nonc2c1[N+](=O)[O-]	6	4	·	0	-13	0
Cc1cccc(NC(=O)/C=C/c2ccc([N+](=O)[O-])s2)c1	107*	0	·	99*	59*	1
O=C(Nc1ccc(S(=O)(=O)N2CCOCC2)cc1)c1ccc(CN2CCc3ccccc3C2)cc1	0	-9	·	123*	22	0
COC(=O)C1=C(C)N(Cc2ccccc2)C(=NCCc2c[nH]c3ccccc23)N[C@H]1c1cccc(F)c1	123*	·	138	21	·	0
CCc1cccc(NC(=O)C2CCN(S(=O)(=O)c3ccc4c(c3)NC(=O)CO4)CC2)c1	-14	-14	·	2	4	9.7*
S=c1nc[nH]c2nc[nH]c12	84*	-6	1	-2	?	0
CC(C)(C)c1ccc(OCCOc2ccc(C(C)(C)C)cc2NC=O)c(NC=O)c1	·	24	·	·	59*	-1
Cc1ccc(CN2CCN(/N=C/c3cc([N+](=O)[O-])ccc3Cl)CC2)cc1	33	-10	1	-4	27	0
N=C1S/C(=C\c2ccc(-c3cccc(Cl)c3)o2)C(=O)N1c1nccs1	65	-8	·	72	16	-1
O=C(CNC(=O)c1ccccc1)N/N=C/c1ccc([N+](=O)[O-])s1	-1	32	10	-6	76*	-1
COCc1nnc(NC(=O)c2ccc(S(=O)(=O)N3CCCCCC3)cc2)o1	19	80*	-4	3	-3	1
CCn1c(CN(C)c2ccccc2)nc2ccccc21	12	-6	·	-2	6	0
N#CCOC(=O)[C@H](Cc1c[nH]c2ccccc12)NS(=O)(=O)c1ccc(Cl)cc1	7	0	·	-2	-5	-1
COc1ccc(/C=C/C(=O)Nc2ccc(OC)nc2)cc1	16	?	·	-11	-4	0
CCCNC(=O)C12CCC(C)(c3nc4cc(C)c(C)cc4nc31)C2(C)C (stereo unspecified)	-9	110*	1	0	·	1
CCOC(=O)c1c(C)[nH]c(C(=O)OCC(=O)N(CC(C)C)C2CCS(=O)(=O)C2)c1C (stereo unspecified)	·	·	-3	-2	·	0
Oc1c(Br)cc(Br)c(/C=N/n2c(-c3ccccc3)n[nH]c2=S)c1Br	11	79*	-3	-7	-3	1
SMILES	CSC inhib	Calb FLC	TAG inh	Beta cell apopt	T cruzi inh	Bfl-1 A1 inh
COc1ccc(C(NC(C)=O)c2cc(Cl)c3cccnc3c2O)cc1 (stereo unspecified)	107*	3	44	95*	63*	1
Cc1ccc(-n2cccc2C(=S)N=P(N(C)C)(N(C)C)N(C)C)cc1	-3	3	·	102*	59*	0
CCOC(=O)N1CCN(C(=O)c2cccc(N3C(=O)NC4CC3(C)Oc3ccc(Cl)cc34)c2)CC1 (stereo unspecified)	-20	-3	·	9	10	-1
C#CCOCCOCCOCCNc1nc(N2CCN(C(=O)CCCCCCCCCCNC(=O)[C@H](CCCCN)n3cc(CCO)nn3)CC2)nc(N2CCN(C(=O)CCCCCCCCCCNC(=O)[C@H](CCCCN)n3cc(C[C@@H](C)CC)nn3)CC2)n1	95*	·	·	83*	·	2
CCCCCCCCCn1c2c(c(=N)c3c1CCC3)CCCC2	·	105*	·	·	58*	·
CCOC(=O)N(C)c1c(CC)nc2c(OCCC3CCCCC3)cccn12	·	·	7	·	·	·
O=C(CN1CCCc2ccccc21)N/N=C/c1ccc(F)cc1F	-11	-2	-10	-2	1	0
CCN1c2ccccc2N(C)C1(C)c1ccccc1 (stereo unspecified)	43	·	·	106*	·	-1
O=C(CSc1cccc[n+]1[O-])c1cc2ccccc2o1	19	-11	98	2	60*	0
Cc1cc2nc(NCCCO)n(CC(=O)c3cc(C(C)(C)C)c(O)c(C(C)(C)C)c3)c2cc1C	75*	·	36	98*	·	0
CC1=CC(=O)O[C@@H]1[C@@]1(C)C[C@H]2OC(=O)C[C@H]3[C@@H](C)C(=O)C(O)=C1[C@@]23CO	-10	-1	·	-3	-3	1
CCN(C(=O)C(=O)c1c[nH]c2ccccc12)c1ccccc1	·	3	11	·	3	1
CCOc1cccc(/C=N/NC(=O)c2ccc3c(c2)OCCO3)c1O	28	1	·	92*	-21	-4
OC(CN1CCOCC1)(c1ccccc1)c1ccccn1 (stereo unspecified)	-10	-4	·	-7	-24	0
Cn1cccc1/C=C1\SC(=S)N(Nc2ccccc2)C1=O	92*	7	-5	15	64*	-1
CC(C)CN(C(=O)CCNC(=O)c1ccc([N+](=O)[O-])cc1)C1CCS(=O)(=O)C1 (stereo unspecified)	-13	·	7	-3	·	1
O=C(N/N=C/c1ccc([N+](=O)[O-])o1)c1ccc(O)cc1	-18	·	-8	100*	44	0
Cc1cccc(NC(=O)Nc2ccncc2)c1	-6	-6	-16	7	65*	-4
COc1cc(C2CC(=O)Oc3cc(C)cc(C)c32)cc(OC)c1OC (stereo unspecified)	·	·	-7	·	·	·
CCc1noc(C)c1C(=O)Nc1ccccc1C(C)(C)C	-8	-11	13	-6	0	1
Fc1ccc(OCCCCCn2ccnc2)cc1	21	3	·	-2	55*	-1
Nc1ccc(Oc2cccc(Oc3ccc(N)cc3)c2)cc1	16	116*	5	6	-12	0
c1ccc(-c2ccc(C3=Nn4c(nnc4-c4cc(-c5ccccc5)n[nH]4)SC3)cc2)cc1	1	2	·	11	29	1
CC(=O)NCc1ccc(C(=O)CCl)s1	21	14	26	-57	56*	2
Cc1cccc(CSc2nc3c(c(-c4cccs4)c2C#N)CN(C)CC3)c1	-2	-6	·	·	58*	-1
O=C(CC1C[C@H](C(=O)N2CCOCC2)[C@@]2(CCC3CCCC3)c3[nH]c4ccccc4c3CCN2C1=O)NCCN1CCOCC1 (stereo partly specified)	·	·	8	-5	·	0
